Results reported in ChEMBL document CHEMBL1153769, “Novel modified steroid derivatives of androstanolone as chemotherapeutic anti-cancer agents” (Eur J Med Chem, 2009).

How the values were obtained:
HepG2 [1] = assay: Antitumor activity against human HepG2 cells incubated with drug dissolved in olive oil after 48 hrs by MTT assay; type: functional, cell-based; details: HepG2, 48 h
How it was run: (§1)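 HepG2 cells (trypan blue viability >97%) grown in RPMI-1640 with L-glutamine and 10% fetal calf serum, seeded at 3×10³ cells/well. Compounds in olive oil or DMSO were tested at 10, 50 and 100 for 24, 48 and 72 h. MTT (0.5 mg/ml) added, formazan dissolved in DMSO, OD read at 570 nm (ref 690 nm). Reported as % growth inhibition vs control; run in triplicate.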

HepG2 [2] = assay: Antitumor activity against human HepG2 cells incubated with drug dissolved in olive oil after 72 hrs by MTT assay; type: functional, cell-based; details: HepG2, 72 h; how it was run: as §1
HepG2 [3] = assay: Antitumor activity against human HepG2 cells incubated with drug dissolved in DMSO after 48 hrs by MTT assay; type: functional, cell-based; details: HepG2, 48 h; how it was run: as §1
HepG2 [4] = assay: Antitumor activity against human HepG2 cells incubated with drug dissolved in DMSO after 72 hrs by MTT assay; type: functional, cell-based; details: HepG2, 72 h; how it was run: as §1
Mus musculus [5] = assay: Toxicity in mouse EAC cells transplanted Swiss albino mouse assessed as change in hematocrit content at 25 mg/kg. ip dissolved in DMSO for 14 days measured after final dose by 18 hrs fasting; type: organism-based, Ehrlich; parameters: dose 25 mg/kg, route intraperitoneal; details: in vivo
How it was run: (§2)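 Mice (n = 5/group) given 2×10⁶ EAC cells in 0.2 ml i.p. Treatment was 25 mg/kg b.wt. i.p. in DMSO, every other day for 14 days. Animals were fasted 18 h after the last dose, then sacrificed. Tumour volume, haemoglobin, haematocrit, total WBC and body weight recorded. Normal and untreated EAC groups served as controls. Mean ± SE.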

Mus musculus [6] = assay: Toxicity in mouse EAC cells transplanted Swiss albino mouse assessed as change in hemoglobin content at 25 mg/kg. ip dissolved in DMSO for 14 days measured after final dose by 18 hrs fasting; type: organism-based, Ehrlich; parameters: dose 25 mg/kg, route intraperitoneal; details: in vivo; how it was run: as §2
Mus musculus [7] = assay: Toxicity in mouse EAC cells transplanted Swiss albino mouse assessed as change in total WBC content at 25 mg/kg. ip dissolved in DMSO for 14 days measured after final dose by 18 hrs fasting; type: organism-based, Ehrlich; parameters: dose 25 mg/kg, route intraperitoneal; details: in vivo; how it was run: as §2
Mus musculus [8] = assay: Toxicity in mouse EAC cells transplanted Swiss albino mouse assessed as decrease in body weight at 25 mg/kg. ip dissolved in DMSO for 14 days measured after final dose by 18 hrs fasting; type: organism-based, Ehrlich; parameters: dose 25 mg/kg, route intraperitoneal; scale not given: the % may be the effect or the level left; details: in vivo; how it was run: as §2
[9] = Antitumor activity in mouse EAC cells transplanted in Swiss albino mouse assessed as decrease in tumor volume at 25 mg/kg. ip dissolved in DMSO for 14 days measured after final dose by 18 hrs fasting; type: functional, Ehrlich; parameters: unit not given here; details: route intraperitoneal; how it was run: as §2
Mus musculus [10] = species: Mus musculus; assay: Toxicity in mouse EAC cells transplanted Swiss albino mouse assessed as loss of appetite; type: organism-based; details: ehrlich
Mus musculus [11] = species: Mus musculus; assay: Toxicity in mouse EAC cells transplanted Swiss albino mouse assessed as induction of dizziness; type: organism-based; details: ehrlich
Mus musculus [12] = species: Mus musculus; assay: Toxicity in mouse EAC cells transplanted Swiss albino mouse assessed as induction of errection of hair; type: organism-based; details: ehrlich
Mus musculus [13] = species: Mus musculus; assay: Toxicity in mouse EAC cells transplanted Swiss albino mouse assessed as induction of hypothermia; type: organism-based; details: ehrlich
Mus musculus [14] = assay: Toxicity in mouse EAC cells transplanted Swiss albino mouse assessed as change in hematocrit content at 20 mg/kg. ip dissolved in DMSO for 14 days measured after final dose by 18 hrs fasting; type: organism-based, Ehrlich; parameters: dose 20 mg/kg, route intraperitoneal; details: in vivo
How it was run: (§3)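 Reference-drug group (n = 5): mice given 2×10⁶ EAC cells in 0.2 ml i.p., then 20 mg/kg b.wt. for 14 days. Fasted 18 h after the last dose, then sacrificed. Tumour volume, haemoglobin, haematocrit, total WBC and body weight measured against normal and untreated EAC groups. Mean ± SE.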

Mus musculus [15] = assay: Toxicity in mouse EAC cells transplanted Swiss albino mouse assessed as change in total WBC content at 20 mg/kg. ip dissolved in DMSO for 14 days measured after final dose by 18 hrs fasting; type: organism-based, Ehrlich; parameters: dose 20 mg/kg, route intraperitoneal; details: in vivo; how it was run: as §3
Mus musculus [16] = assay: Toxicity in mouse EAC cells transplanted Swiss albino mouse assessed as decrease in body weight at 20 mg/kg. ip dissolved in DMSO for 14 days measured after final dose by 18 hrs fasting; type: functional, Ehrlich; parameters: scale not given: the % may be the effect or the level left; details: route intraperitoneal; how it was run: as §3
[17] = Antitumor activity in mouse EAC cell transplanted in Swiss albino mouse assessed as decrease in tumor volume at 20 mg/kg. ip dissolved in DMSO for 14 days measured after final dose by 18 hrs fasting; type: functional, Ehrlich; details: route intraperitoneal; how it was run: as §3

Row | SMILES | IC50 (HepG2 [1]) | IC50 (HepG2 [2]) | IC50 (HepG2 [3]) | IC50 (HepG2 [4]) | Activity (Mus musculus [5]) | Activity (Mus musculus [6]) | Activity (Mus musculus [7]) | Activity (Mus musculus [8]) | Activity [9] | Activity (Mus musculus [10]) | Activity (Mus musculus [11]) | Activity (Mus musculus [12]) | Activity (Mus musculus [13]) | Activity (Mus musculus [14]) | Activity (Mus musculus [15]) | Activity (Mus musculus [16]) | Activity [17]
1 | CC(=O)O[C@H]1CC[C@H]2[C@@H]3CC[C@H]4Cc5c(C#N)c(N)n(-c6ccccc6)c(=S)c5C[C@]4(C)[C@H]3CC[C@]12C | 48 µM | 40 µM | > 100 µM | > 100 µM | 33.8% | 12.6% | 5.75 /10'3mm'-3 | 18% | 0 | Non-toxic | Non-toxic | Non-toxic | Non-toxic | – | – | – | –
2 | COc1ccc(C2Oc3nc(N)c(C#N)c(N)c3C3=C2C[C@@]2(C)[C@@H](CC[C@@H]4[C@@H]2CC[C@]2(C)[C@@H](OC(C)=O)CC[C@@H]42)C3)cc1 (some centres undefined) | 48 µM | 41 µM | 95 µM | > 100 µM | 38.3% | 12.65% | 7.35 /10'3mm'-3 | 21.5% | 0 | Non-toxic | Non-toxic | Non-toxic | Non-toxic | – | – | – | –
3 | CC(=O)O[C@H]1CC[C@H]2[C@@H]3CC[C@H]4CNC(=O)CC[C@]4(C)[C@H]3CC[C@]12C | 47 µM | 35 µM | 42 µM | 40 µM | 38.56% | 12.96% | 6.46 /10'3mm'-3 | 20.33% | 0 | Non-toxic | Non-toxic | Non-toxic | Non-toxic | – | – | – | –
4 | CC(=O)O[C@H]1CC[C@H]2[C@@H]3CC[C@H]4CC5=C(C[C@]4(C)[C@H]3CC[C@]12C)C(c1ccccc1)OC(N)=C5C#N (some centres undefined) | 46 µM | 30 µM | 81 µM | 73 µM | 36.6% | 12.5% | 5.9 /10'3mm'-3 | 18.66% | 0 | Non-toxic | Non-toxic | Non-toxic | Non-toxic | – | – | – | –
5 | CC(=O)O[C@H]1CC[C@H]2[C@@H]3CC[C@H]4C/C(=N/n5c(-c6ccccc6)csc5=S)CC[C@]4(C)[C@H]3CC[C@]12C | 47 µM | 37 µM | 85 µM | 90 µM | 42.7% | 10.7% | 5.66 /10'3mm'-3 | 20% | 0 | Non-toxic | Non-toxic | Non-toxic | Non-toxic | – | – | – | –
6 | O=c1[nH]cc(F)c(=O)[nH]1 [FLUOROURACIL] | – | – | – | – | – | – | – | – | – | – | – | – | – | 10.73% | 6.4 /10'3mm'-3 | 23% | 0 mL⁻¹
